# Measurements published in ChEMBL document CHEMBL4689842, “EUbOPEN Chemogenomics Library wave 1” (2021).
# System: Fibroblast
# Assay: Multiplex assay against human fibroblast
# Format: toxicity, cell-based
# Outline: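 On a CQ1 microscope at 37°C and 5% CO2, live cells were imaged after compound addition. They had been stained at seeding with Hoechst33342, BioTracker Green Microtubule Cytoskeleton Dye, MitoTracker Red and Annexin V Alexa Fluor 680. CellPathfinder machine-learning gating assigned cells to Hoechst high-intensity objects or normal cells, normal cells to healthy, pyknosed or fragmented nuclei, and pyknosed cells to mitotic or apoptotic. Tubulin, mitochondrial-mass and membrane-permeability phenotypes are per cents of healthy-nucleus cells.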
# [1] = 12 h, 1 µM, compound concentration 1 uM, replicate 1
# [2] = 12 h, 1 µM, compound concentration 1 uM, replicate 2
# [3] = 12 h, 10 µM, compound concentration 10 uM, replicate 1
# [4] = 12 h, 10 µM, compound concentration 10 uM, replicate 2
# [5] = 24 h, 1 µM, compound concentration 1 uM, replicate 1
# [6] = 24 h, 1 µM, compound concentration 1 uM, replicate 2
# [7] = 24 h, 10 µM, compound concentration 10 uM, replicate 1
# [8] = 24 h, 10 µM, compound concentration 10 uM, replicate 2
# [9] = 48 h, 1 µM, compound concentration 1 uM, replicate 1
# [10] = 48 h, 1 µM, compound concentration 1 uM, replicate 2
# [11] = 48 h, 10 µM, compound concentration 10 uM, replicate 1
# [12] = 48 h, 10 µM, compound concentration 10 uM, replicate 2
smiles,measurement,setting,value
Cl.O=C(O)c1cc(-c2ccc(C3CCNCC3)cc2)c2ccc(-c3ccc(C(F)(F)F)cc3)cc2c1,Population Apoptotic (%),[1],65%
same,Population Fragmented Nuclei (%),[1],31%
same,Population Healthy Nuclei (%),[1],31%
same,Population Hoechst High Intensity Objects (%),[1],20%
same,Population Membrane Permeable-Phenotype (%),[1],31%
same,Population Mitochondria Different-Phenotype (%),[1],5%
same,Population Mitotic Cells (%),[1],34%
same,Population Normal (%),[1],79%
same,Population Pyknosed Nuclei (%),[1],37%
same,Population Tubulin-Different-Phenotype (%),[1],21%
same,Total Cell Count,[1],77
same,Population Apoptotic (%),[2],50%
same,Population Fragmented Nuclei (%),[2],11%
same,Population Healthy Nuclei (%),[2],83%
same,Population Hoechst High Intensity Objects (%),[2],5%
same,Population Membrane Permeable-Phenotype (%),[2],3%
same,Population Mitochondria Different-Phenotype (%),[2],16%
same,Population Mitotic Cells (%),[2],50%
same,Population Normal (%),[2],94%
same,Population Pyknosed Nuclei (%),[2],5%
same,Population Tubulin-Different-Phenotype (%),[2],36%
same,Total Cell Count,[2],60
same,Population Apoptotic (%),[3],62%
same,Population Fragmented Nuclei (%),[3],27%
same,Population Healthy Nuclei (%),[3],40%
same,Population Hoechst High Intensity Objects (%),[3],18%
same,Population Membrane Permeable-Phenotype (%),[3],5%
same,Population Mitochondria Different-Phenotype (%),[3],20%
same,Population Mitotic Cells (%),[3],37%
same,Population Normal (%),[3],81%
same,Population Pyknosed Nuclei (%),[3],32%
same,Population Tubulin-Different-Phenotype (%),[3],57%
same,Total Cell Count,[3],122
same,Population Apoptotic (%),[4],60%
same,Population Fragmented Nuclei (%),[4],14%
same,Population Healthy Nuclei (%),[4],64%
same,Population Hoechst High Intensity Objects (%),[4],14%
same,Population Membrane Permeable-Phenotype (%),[4],10%
same,Population Mitochondria Different-Phenotype (%),[4],13%
same,Population Mitotic Cells (%),[4],40%
same,Population Normal (%),[4],85%
same,Population Pyknosed Nuclei (%),[4],21%
same,Population Tubulin-Different-Phenotype (%),[4],23%
same,Total Cell Count,[4],38
same,Population Apoptotic (%),[5],62%
same,Population Fragmented Nuclei (%),[5],24%
same,Population Healthy Nuclei (%),[5],47%
same,Population Hoechst High Intensity Objects (%),[5],21%
same,Population Membrane Permeable-Phenotype (%),[5],44%
same,Population Mitochondria Different-Phenotype (%),[5],7%
same,Population Mitotic Cells (%),[5],37%
same,Population Normal (%),[5],78%
same,Population Pyknosed Nuclei (%),[5],28%
same,Population Tubulin-Different-Phenotype (%),[5],44%
same,Total Cell Count,[5],73
same,Population Apoptotic (%),[6],20%
same,Population Fragmented Nuclei (%),[6],11%
same,Population Healthy Nuclei (%),[6],79%
same,Population Hoechst High Intensity Objects (%),[6],3%
same,Population Membrane Permeable-Phenotype (%),[6],4%
same,Population Mitochondria Different-Phenotype (%),[6],9%
same,Population Mitotic Cells (%),[6],80%
same,Population Normal (%),[6],96%
same,Population Pyknosed Nuclei (%),[6],9%
same,Population Tubulin-Different-Phenotype (%),[6],30%
same,Total Cell Count,[6],62
same,Population Apoptotic (%),[7],53%
same,Population Fragmented Nuclei (%),[7],35%
same,Population Healthy Nuclei (%),[7],36%
same,Population Hoechst High Intensity Objects (%),[7],15%
same,Population Membrane Permeable-Phenotype (%),[7],12%
same,Population Mitochondria Different-Phenotype (%),[7],27%
same,Population Mitotic Cells (%),[7],46%
same,Population Normal (%),[7],84%
same,Population Pyknosed Nuclei (%),[7],28%
same,Population Tubulin-Different-Phenotype (%),[7],62%
same,Total Cell Count,[7],131
same,Population Apoptotic (%),[8],61%
same,Population Fragmented Nuclei (%),[8],17%
same,Population Healthy Nuclei (%),[8],61%
same,Population Hoechst High Intensity Objects (%),[8],8%
same,Population Membrane Permeable-Phenotype (%),[8],7%
same,Population Mitochondria Different-Phenotype (%),[8],5%
same,Population Mitotic Cells (%),[8],38%
same,Population Normal (%),[8],91%
same,Population Pyknosed Nuclei (%),[8],20%
same,Population Tubulin-Different-Phenotype (%),[8],16%
same,Total Cell Count,[8],56
same,Population Apoptotic (%),[9],50%
same,Population Fragmented Nuclei (%),[9],30%
same,Population Healthy Nuclei (%),[9],40%
same,Population Hoechst High Intensity Objects (%),[9],20%
same,Population Membrane Permeable-Phenotype (%),[9],48%
same,Population Mitochondria Different-Phenotype (%),[9],0%
same,Population Mitotic Cells (%),[9],50%
same,Population Normal (%),[9],79%
same,Population Pyknosed Nuclei (%),[9],29%
same,Population Tubulin-Different-Phenotype (%),[9],40%
same,Total Cell Count,[9],78
same,Population Apoptotic (%),[10],100%
same,Population Fragmented Nuclei (%),[10],16%
same,Population Healthy Nuclei (%),[10],82%
same,Population Hoechst High Intensity Objects (%),[10],8%
same,Population Membrane Permeable-Phenotype (%),[10],6%
same,Population Mitochondria Different-Phenotype (%),[10],2%
same,Population Mitotic Cells (%),[10],0%
same,Population Normal (%),[10],91%
same,Population Pyknosed Nuclei (%),[10],1%
same,Population Tubulin-Different-Phenotype (%),[10],26%
same,Total Cell Count,[10],104
same,Population Apoptotic (%),[11],76%
same,Population Fragmented Nuclei (%),[11],42%
same,Population Healthy Nuclei (%),[11],46%
same,Population Hoechst High Intensity Objects (%),[11],21%
same,Population Membrane Permeable-Phenotype (%),[11],11%
same,Population Mitochondria Different-Phenotype (%),[11],9%
same,Population Mitotic Cells (%),[11],23%
same,Population Normal (%),[11],78%
same,Population Pyknosed Nuclei (%),[11],11%
same,Population Tubulin-Different-Phenotype (%),[11],37%
same,Total Cell Count,[11],146
same,Population Apoptotic (%),[12],100%
same,Population Fragmented Nuclei (%),[12],57%
same,Population Healthy Nuclei (%),[12],38%
same,Population Hoechst High Intensity Objects (%),[12],9%
same,Population Membrane Permeable-Phenotype (%),[12],4%
same,Population Mitochondria Different-Phenotype (%),[12],12%
same,Population Mitotic Cells (%),[12],0%
same,Population Normal (%),[12],90%
same,Population Pyknosed Nuclei (%),[12],3%
same,Population Tubulin-Different-Phenotype (%),[12],58%
same,Total Cell Count,[12],139
